Reference: ChEMBL document CHEMBL3244096, “Modifications of primaquine as antimalarials. 1. 5-Phenoxy derivatives of primaquine” (J Med Chem, 1977)
The source made the active and inactive calls.

Legend:
Plasmodium berghei [1] = assay: Antimalarial activity against blood schizont stage of Plasmodium berghei infected in mouse assessed as mean survival days of host at 20 mg/kg (reference value: 6.1 days); type: functional
Plasmodium berghei [2] = assay: Antimalarial activity against blood schizont stage of Plasmodium berghei infected in mouse assessed as mean survival days of host at 160 mg/kg (reference value: 6.1 days); type: functional
Plasmodium berghei [3] = assay: Antimalarial activity against blood schizont stage of Plasmodium berghei infected in mouse assessed as mean survival days of host at 40 mg/kg (reference value: 6.1 days); type: functional
Plasmodium berghei [4] = assay: Antimalarial activity against blood schizont stage of Plasmodium berghei infected in mouse assessed as mean survival days of host at 80 mg/kg (reference value: 6.1 days); type: functional
Plasmodium berghei [5] = assay: Antimalarial activity against blood schizont stage of Plasmodium berghei infected in mouse assessed as mean survival days of host at 640 mg/kg (reference value: 6.1 days); type: functional
Plasmodium berghei [6] = assay: Antimalarial activity against blood schizont stage of Plasmodium berghei infected in mouse assessed as mean survival days of host at 320 mg/kg (reference value: 6.1 days); type: functional
Plasmodium berghei [7] = assay: Antimalarial activity against blood schizont stage of Plasmodium berghei infected in mouse assessed as complete disease cure at 320 mg/kg measured 60 days post infection infection; type: functional, organism-based; parameters: dose 320 mg/kg
Summary of the method: (§1)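 Mice infected with blood-stage Plasmodium berghei, five animals per group, following the Osdene et al. method. Cures are the number of mice alive 60 days after infection. Deaths before day 6 are scored as toxic. Activity is read as the increase in mean survival time over untreated controls, and a group counts as active when its MST exceeds twice the control MST.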

Plasmodium cynomolgi [8] = assay: Antimalarial activity against sporozoite stage of Plasmodium cynomolgi infected in rhesus monkey assessed as radical curative activity at 0.125 mg/kg measured for 90 days; type: functional, organism-based; parameters: dose 0.125 mg/kg
Summary of the method: (§2)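 Rhesus monkeys infected by sporozoite inoculation of Plasmodium cynomolgi and dosed at the mg/kg levels given. Results are recorded as cures per number of animals, or as the day of relapse. An animal with no relapse within 90 days is counted as cured.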

Plasmodium cynomolgi [9] = assay: Antimalarial activity against sporozoite stage of Plasmodium cynomolgi infected in rhesus monkey assessed as radical curative activity at 0.5 mg/kg measured for 90 days; type: functional, organism-based; parameters: dose 0.5 mg/kg; summary of the method: as §2
Plasmodium berghei [10] = assay: Antimalarial activity against blood schizont stage of Plasmodium berghei infected in mouse assessed as complete disease cure at 640 mg/kg measured 60 days post infection infection; type: functional, organism-based; parameters: dose 640 mg/kg; summary of the method: as §1
Mus musculus [11] = assay: Toxicity in mouse infected with blood schizont stage of Plasmodium berghei assessed as mortality at 320 mg/kg measured prior to 6th day; type: organism-based; parameters: dose 320 mg/kg; conditions: in vivo
Summary of the method: (§3)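 In P. berghei-infected mice, five per group, deaths occurring before day 6 after infection are recorded as drug-toxic deaths.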

Plasmodium cynomolgi [12] = assay: Antimalarial activity against sporozoite stage of Plasmodium cynomolgi infected in rhesus monkey assessed as radical curative activity at 0.25 mg/kg measured for 90 days; type: functional, organism-based; parameters: dose 0.25 mg/kg; summary of the method: as §2
Mus musculus [13] = assay: Toxicity in mouse infected with blood schizont stage of Plasmodium berghei assessed as mortality at 160 mg/kg measured prior to 6th day; type: organism-based; parameters: dose 160 mg/kg; conditions: in vivo; summary of the method: as §3
Mus musculus [14] = assay: Toxicity in mouse infected with blood schizont stage of Plasmodium berghei assessed as mortality at 640 mg/kg measured prior to 6th day; type: organism-based; parameters: dose 640 mg/kg; conditions: in vivo; summary of the method: as §3
Plasmodium cynomolgi [15] = assay: Antimalarial activity against sporozoite stage of Plasmodium cynomolgi infected in rhesus monkey assessed as radical curative activity at 0.75 mg/kg measured for 90 days; type: functional, organism-based; parameters: dose 0.75 mg/kg; summary of the method: as §2
Plasmodium cynomolgi [16] = assay: Antimalarial activity against sporozoite stage of Plasmodium cynomolgi infected in rhesus monkey assessed as radical curative activity at 10 mg/kg measured for 90 days; type: functional, organism-based; parameters: dose 10 mg/kg; summary of the method: as §2
Plasmodium cynomolgi [17] = assay: Antimalarial activity against sporozoite stage of Plasmodium cynomolgi infected in rhesus monkey assessed as radical curative activity at 1 mg/kg measured for 90 days; type: functional, organism-based; parameters: dose 1 mg/kg; summary of the method: as §2

SMILES	Survival (Plasmodium berghei [1])	Survival (Plasmodium berghei [2])	Survival (Plasmodium berghei [3])	Survival (Plasmodium berghei [4])	Survival (Plasmodium berghei [5])	Survival (Plasmodium berghei [6])	Activity (Plasmodium berghei [7])	Activity (Plasmodium cynomolgi [8])	Activity (Plasmodium cynomolgi [9])	Activity (Plasmodium berghei [10])	Activity (Mus musculus [11])	Activity (Plasmodium cynomolgi [12])	Activity (Mus musculus [13])	Activity (Mus musculus [14])	Activity (Plasmodium cynomolgi [15])	Activity (Plasmodium cynomolgi [16])	Activity (Plasmodium cynomolgi [17])
COc1cc(NC(C)CCCN)c2ncccc2c1Oc1ccccc1.O.O=P(O)(O)O (configuration not stated)	0.3 days	5.1 days	1.5 days	1.7 days	9.9 days	7.5 days											
COc1cc(NC(C)CCCN)c2ncccc2c1Oc1ccc(F)cc1.O.O=C(O)CC(O)(CC(=O)O)C(=O)O (configuration not stated)	2.1 days	8.9 days	5.7 days	7.5 days			Active	inactive	inactive	Active							
COc1cc(NC(C)CCCN)c2ncccc2c1 (configuration not stated) [PRIMAQUINE]	4 days		5 days	9.4 days							Toxic	inactive	Toxic	Toxic	Active		
COc1cc(NC(C)CCCN)c2ncccc2c1Oc1ccc(Cl)cc1 (configuration not stated)	0.7 days	7.1 days	4.7 days	5.5 days		8.1 days			Active			inactive				Active	Active
COc1cc(NC(C)CCCN)c2ncccc2c1Oc1ccc(NC(C)=O)cc1 (configuration not stated)								inactive	inactive			inactive			inactive	inactive	inactive
